High-throughput results (PubChem)
Rows were chosen to be rich in hits. Some 2.3% of all compounds tested hit in one or more screens of this group.
TRPC4 block = inhibitors of mouse TRPC4 channel; Q9QUQ5; HEK293 TRPC4beta/mu-opioid, DAMGO-evoked Fluo4 calcium flux; stronger effect = lower value; AID 2247; B-score at 10 µM; 0.39% of 300,000 active;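 active = B-score over 3 SD under the library average, no early fluorescence shift, positive overall ratio signal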
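Assay system – HEK293 line stably carrying TRPC4beta and mu-opioid receptor · Doses – single dose · Detection – Fluo4 calcium-dye fluorescence, kinetic read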
TRPC6 inh = blocks the mouse TRPC6 cation channel; HEK293-TRPC6, membrane potential dye, ACh-evoked depolarization; stronger effect = lower value; Q61143; 1.1% of 310,000 active; B-score at 10 µM;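 active = B-score under library mean minus 3 SD, initial fluorescence not abnormally high, positive integrated signal ratio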;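 note: B-score derived from integrated fluorescence ratio over the kinetic read; more negative B-score means stronger inhibition of depolarization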
TRPC6 act = activates the mouse TRPC6 cation channel. AID 2550. HEK293-TRPC6 membrane potential dye fluorescence; stronger effect = higher value. Q61143. B-score at 10 µM. 0.13% of 310,000 active;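 active = B-score of the integrated fluorescence ratio above library mean plus 3 SD, and starting fluorescence ratio within library mean plus 5 SD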;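 note: higher score means more depolarization so channel activation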
TRPC4 agonist = activators of mouse TRPC4 channel; 0.49% of 310,000 active; HEK293 TRPC4beta/mu-opioid, Fluo4 calcium fluorescence; stronger effect = higher value; Q9QUQ5; B-score at 10 µM;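 active = B-score above 5 SD of library B-scores, and initial fluorescence ratio not above library mean plus 5 SD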;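 note: positive B-score marks a calcium rise read as TRPC4 activation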
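Assay system: HEK293 cells stably co-expressing mouse TRPC4beta and mu-opioid receptor / Timing: Fluo4 dye loading 45 min at room temperature, 110 s recording / Signal: Fluo4 calcium-sensitive dye fluorescence, kinetic, 1 Hz baseline / Read-out: integrated baseline-normalised fluorescence ratio, converted to per-well B score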
TRPC4 PAM = allosteric potentiators of mouse TRPC4 channel | Q9QUQ5 | 0.42% of 310,000 active | B-score at 10 µM | HEK293 TRPC4beta/mu-opioid, DAMGO EC20, Fluo-4 Ca2+ flux; stronger effect = higher value;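 active = B-score of calcium response area above 5 SD of library B-scores, with initial fluorescence ratio within 5 SD of library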;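 note: B-score of integrated fluorescence ratio over time as area under calcium response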
* = called active by the depositor; i = inactive.

SMILES	TRPC4 block	TRPC6 inh	TRPC6 act	TRPC4 agonist	TRPC4 PAM
Cc1ccccc1C(O)(Cc1ccccc1)C1CN2CCC1CC2 (stereo not given)	i	i	i	87*	i
Fc1ccc(C2NCCc3[nH]cnc32)cc1 (stereo not given)	i	i	i	60*	i
Clc1cccc(C2NCCc3[nH]cnc32)c1 (stereo not given)	i	i	i	50*	i
CN1CCN(Cc2nc3ccccc3n2C)CC1	i	i	i	i	11*
O=C(c1ccc2c3c(cccc13)CC2)C1CCCN(CC2CC2)C1 (stereo not given)	i	i	i	158*	i
C[N+]1(CCC(C(N)=O)(c2ccccc2)c2ccccc2)CCCCC1	i	-9.67*	i	i	i
C=CCOC(=O)C1=C(C)OC(N)=C(C#N)[C@@]12C(=O)N(CC(N)=O)c1ccccc12	i	i	i	i	22*
CCCN1CCC[C@@H]2Cc3nc(N)ncc3C[C@H]21	i	i	i	i	11*
COC(=O)C1=C(c2ccc(S(C)(=O)=O)cc2)C[C@@H]2CC[C@H]1N2C(=O)NCCNC(C)=O	i	i	i	i	i
Cc1ccc(CN2C3CCCC2CC(NC(=S)NCc2ccccc2)C3)cc1 (stereo not given)	-8*	i	i	i	i
CC(O)CNc1ccc([N+](=O)[O-])c2cccnc12 (stereo not given)	i	i	i	i	i
CCN(CC)c1ccc(CNCCc2ccc(F)cc2)cc1	i	i	i	51*	i
CCOc1ccc(-n2c(-c3ccoc3)nc3ccccc3c2=O)cc1	i	i	i	i	i
CC(N)Cc1c[nH]c2c1ccc1ccccc12 (stereo not given)	i	i	i	92*	i
O=C(c1ccc(Cl)cc1)C1CCCN(Cc2ccc3ncccc3c2)C1 (stereo not given)	i	i	i	80*	i
O=C(COc1ccc(Cl)cc1)N1CCN(C2CCCC2)CC1	i	i	i	i	i
CC[n+]1c(/C=C/C=C/c2ccc(N(C)C)cc2)sc2ccccc21	i	i	i	i	i
O=[N+]([O-])c1ccc(C2[C@H]3C(c4ccccc4)=NC4(CCCCC4)N23)cc1 (stereo not given in full)	i	i	i	i	i
COC[C@]12CN(C)C3C4[C@H](OC)[C@H]1C3([C@@H](OC)C[C@H]2O)[C@@H]1C[C@@]2(O)[C@H](OC(=O)c3ccccc3)[C@@H]1[C@]4(OC(C)=O)[C@@H](O)[C@@H]2OC	i	i	i	i	i
CCOC(=O)c1c(C)n(Cc2ccc(F)cc2)c2ccc(O)cc12	i	i	i	i	i
CN[C@H]1C[C@H]2O[C@@](C)([C@H]1OC)n1c3ccccc3c3c4c(c5c6ccccc6n2c5c31)C(=O)NC4	i	-5.76*	i	i	27*
CCNC(=O)C1OC(n2cnc3c(N)ncnc32)C(O)C1O (stereo not given)	i	i	i	53*	i
CCOc1ccc(-c2c(C)n(-c3ccc(OCC)cc3)c3[n+]2CCCCC3)cc1	i	-9.44*	13.3*	i	i
C[N+]1(C)[C@@H]2CC[C@H]1CC(OC(=O)C(CO)c1ccccc1)C2 (stereo not given in full)	i	-7.06*	i	i	i
Cc1ccccc1-n1c(O)c(C=NCCN2CCOCC2)c(=O)[nH]c1=O	i	i	i	i	i
O=C1CN=C(c2ccc(Br)cc2)c2c(sc3c2CCCC3)N1CCN1CCCCC1	i	i	i	i	i
COC(=O)C1=C(N)Oc2c(c(=O)oc3ccccc23)C1c1cccnc1 (stereo not given)	i	i	i	i	i
O=C(c1ccc2c3c(cccc13)CC2)C1CCCN(Cc2ncc[nH]2)C1 (stereo not given)	i	i	i	46*	i
CCCNC(=O)c1c(N)n(CC2CCCO2)c2nc3ccccc3nc12 (stereo not given)	i	i	i	i	i
